pEC50, pIC50: −log10 of the molar value. Calls of active or inactive are those of the source. The calls are words filed in the database; no cut-off is given here.
Tests used:
[1] = test system: Hepatitis C virus; assay: Antiviral activity against Hepatitis C virus genotype 1b Con1 infected in human HuH7 cells assessed as inhibition of viral RNA replication after 3 by real time PCR analysis; type: functional, organism-based, Hepacivirus hominis, Huh-7; settings: Hepatitis C virus, Con1, Huh-7; read-out: EC50
Method in brief: (§1)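 Each value is the mean of duplicate experiments run on two separate weighings of compound.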

[2] = test system: Hepatitis C virus genotype 2; assay: Inhibition of Hepatitis C virus genotype 2 NS5B Cdelta21 polymerase up to 10 uM
[3] = Ratio of CC50 for human HuH7 cells to EC50 for Hepatitis C virus genotype 1b Con1; parameters: species or system Huh-7
[4] = test system: Hepatitis C virus; assay: Inhibition of Hepatitis C virus genotype 1b Con1 NS5B Cdelta21 polymerase-mediated RNA synthesis at initiation phase after 15 mins by primer extension assay; settings: Hepacivirus hominis
[5] = test system: Hepacivirus hominis; assay: Ratio of IC50 for Hepatitis C virus subtype 1b BK NS5B Cdelta21 polymerase to IC50 for Hepatitis C virus genotype 1b Con1 NS5B Cdelta21 polymerase
[6] = test system: Hepatitis C virus; assay: Ratio of IC50 for Hepatitis C virus genotype 1b Con1 NS5B Cdelta21 polymerase thumb site 2 M423T mutant to IC50 for Hepatitis C virus genotype 1b Con1 NS5B Cdelta21 polymerase; parameters: species or system Hepacivirus hominis
[7] = test system: Hepatitis C virus; assay: Inhibition of Hepatitis C virus genotype 1b Con1 NS5B Cdelta21 polymerase-mediated RNA synthesis at elongation phase after 22 hrs by single round elongation assay; settings: Hepacivirus hominis
Method in brief: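 Single-cycle assay measuring elongation from NS5B enzyme–primer–template complexes that were preformed before elongation.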

[8] = test system: Hepatitis C virus; assay: Ratio of IC50 for Hepatitis C virus genotype 1b Con1 NS5B Cdelta21 polymerase thumb site 1 P495L mutant to IC50 for Hepatitis C virus genotype 1b Con1 NS5B Cdelta21 polymerase; parameters: species or system Hepacivirus hominis
[9] = Inhibition of Hepatitis C virus genotype 1b Con1 NS5B Cdelta21 polymerase assessed as incorporation of [33P]-CTP into heteropolymer RNA template after 2 hrs; parameters: species or system Hepacivirus hominis; settings: Con1, 2 h; method in brief: as §1
[10] = test system: Hepatitis C virus; assay: Ratio of IC50 for Hepatitis C virus genotype 1b Con1 NS5B Cdelta21 polymerase palm site 2 C316N mutant to IC50 for Hepatitis C virus genotype 1b Con1 NS5B Cdelta21 polymerase; parameters: species or system Hepacivirus hominis
[11] = test system: Hepatitis C virus genotype 3; assay: Inhibition of Hepatitis C virus genotype 3 NS5B Cdelta21 polymerase up to 10 uM
[12] = test system: Hepatitis C virus; assay: Ratio of IC50 for Hepatitis C virus genotype 1b Con1 NS5B Cdelta21 polymerase palm site 1 G554D mutant to IC50 for Hepatitis C virus genotype 1b Con1 NS5B Cdelta21 polymerase; parameters: species or system Hepacivirus hominis
[13] = Cytotoxicity against human HuH7 cells after 3 days by MTS assay; type: cell-based, Huh-7; method in brief: as §1
[14] = test system: Hepatitis C virus genotype 4; assay: Inhibition of Hepatitis C virus genotype 4 NS5B Cdelta21 polymerase up to 10 uM
[15] = test system: Hepatitis C virus; assay: Ratio of IC50 for Hepatitis C virus genotype 1b Con1 NS5B Cdelta21 polymerase palm site 2 C316Y mutant to IC50 for Hepatitis C virus genotype 1b Con1 NS5B Cdelta21 polymerase; parameters: species or system Hepacivirus hominis
[16] = test system: Hepacivirus hominis; assay: Ratio of IC50 for Hepatitis C virus subtype 1a H77 NS5B Cdelta21 polymerase to IC50 for Hepatitis C virus genotype 1b Con1 NS5B Cdelta21 polymerase
[17] = test system: Hepatitis C virus; assay: Ratio of IC50 for Hepatitis C virus genotype 1b Con1 NS5B Cdelta21 polymerase palm site 1 M414T mutant to IC50 for Hepatitis C virus genotype 1b Con1 NS5B Cdelta21 polymerase; parameters: species or system Hepacivirus hominis

| Structure (SMILES) | pEC50 [1] | inhibition [2] | Ratio CC50/EC50 [3] | inhibition [4] | Ratio IC50 [5] | Ratio IC50 [6] | inhibition [7] | Ratio IC50 [8] | pIC50 [9] | Ratio IC50 [10] | inhibition [11] | Ratio IC50 [12] | CC50 at 72 h [13] [µM] | inhibition [14] | Ratio IC50 [15] | Ratio IC50 [16] | Ratio IC50 [17] |
| --- | --- | --- | --- | --- | --- | --- | --- | --- | --- | --- | --- | --- | --- | --- | --- | --- | --- |
| Cc1ncccc1C(=O)Nc1ccc(C(C)C)cc1N1CCN(c2ncnc3ccsc23)CC1 | 6.15 | inactive | >20 | Active | 14 | 1 | inactive | 1 | 7.85 | 3 | inactive | 4 | 15 | inactive | >300 | 140 | 21 |
| Cc1ncccc1C(=O)Nc1ccc(C(C)C)cc1N1CCN(c2ncnc3[nH]ccc23)CC1 | 5.52 | inactive | – | – | 27 | 1 | – | 1 | 7.49 | 4 | inactive | 8 | > 10 | inactive | >300 | 270 | 27 |
| Cc1ncccc1C(=O)Nc1ccc(C(C)C)cc1N1CCN(c2cnccn2)CC1 | 5.55 | – | 10 | – | – | – | – | – | 6.28 | – | – | – | 22 | – | – | – | – |

Reference: ChEMBL document CHEMBL2010780, “Pyridine Carboxamides: Potent Palm Site Inhibitors of HCV NS5B Polymerase” (ACS Med Chem Lett, 2010)
